Test results from ChEMBL document CHEMBL3526028 (Drug Metab Dispos, 2013).

Assays:
Mus musculus [1] = assay: Brain efflux index in Mrp2 deficient mouse assessed as transport of compound from ipsilateral cerebrum to the circulating blood across the blood-brain barrier at 10 nCi/ml, intracerebral microinjection after 30 mins relative to wild type; details: other, 0.5 h
Mus musculus [2] = assay: Brain efflux index in wild type mouse assessed as transport of compound from ipsilateral cerebrum to the circulating blood across the blood-brain barrier at 10 nCi/ml, intracerebral microinjection after 30 mins in presence 100 mM probenecid OAT inhibitor relative to wild type; details: other, 0.5 h
Mus musculus [3] = assay: Brain efflux index in wild-type mouse assessed as transport of compound from ipsilateral cerebrum to the circulating blood across the blood-brain barrier at 10 nCi/ml, intracerebral microinjection after 30 mins in presence 100 mM probenecid OAT inhibitor; details: other, 0.5 h
[4] = Drug uptake in mouse cerebrum
Mus musculus [5] = assay: Brain efflux index in Bcrp1 deficient mouse assessed as transport of compound from ipsilateral cerebrum to the circulating blood across the blood-brain barrier at 10 nCi/ml, intracerebral microinjection after 30 mins; assay type: ADME, organism-based; details: other, 0.5 h
Summary of the method: (§1)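 Intracerebral microinjection under ip ketamine (100 mg/kg)/xylazine (10 mg/kg). Stereotaxic needle at 3.8 mm lateral to bregma, 2.5 mm deep, into S2 cortex. 0.2 µL [3H]-drug (10 nCi/ml) with [14C]-carboxyl-inulin (10 nCi/ml) in ECF buffer pH 7.4 given over 2 min. Ipsilateral cerebrum taken at set times, homogenised in 5% BSA and counted by scintillation. Retained/injected ratio normalised to inulin; n=3-4.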

Mus musculus [6] = assay: Brain efflux index in wild-type mouse assessed as transport of compound from ipsilateral cerebrum to the circulating blood across the blood-brain barrier at 10 nCi/ml, intracerebral microinjection after 30 mins in presence 100 mM benzylpenicillin OAT inhibitor; details: other, 0.5 h
Brain [7] = assay: Ratio of efflux clearance to clearance in brain measured in mouse at 0.3 uCi/ml by in vitro brain slice uptake technique; assay type: ADME, tissue-based
Mus musculus [8] = assay: Brain efflux index in wild type mouse assessed as transport of compound from ipsilateral cerebrum to the circulating blood across the blood-brain barrier at 10 nCi/ml, intracerebral microinjection after 30 mins; assay type: ADME, organism-based; details: other, 0.5 h
Summary of the method: as §1

Brain [9] = assay: Efflux clearance mouse brain measured per gm of tissue at 0.3 uCi/ml by in vitro brain slice uptake technique; assay type: ADME
[10] = Elimination rate constant mouse brain at 10 nCi/ml
Mus musculus [11] = assay: Brain efflux index in Bcrp1 deficient mouse assessed as transport of compound from ipsilateral cerebrum to the circulating blood across the blood-brain barrier at 10 nCi/ml, intracerebral microinjection after 30 mins relative to wild type; assay type: ADME, organism-based; details: other, 0.5 h
Summary of the method: as §1

Mus musculus [12] = assay: Brain efflux index in Mrp2 deficient mouse assessed as transport of compound from ipsilateral cerebrum to the circulating blood across the blood-brain barrier at 10 nCi/ml, intracerebral microinjection after 60 mins; assay type: ADME, organism-based; details: other, 1 h
Summary of the method: as §1

[13] = Drug uptake in mouse brain ipsilateral cerebrum assessed as radiolabelled compound after 30 mins at 0.1 uM, intracerebral microinjection; assay type: ADME, tissue-based; details: in vivo, other, 0.5 h
Summary of the method: (§2)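 Male C57BL/6 wild-type mice under ketamine 100 mg/kg plus xylazine 10 mg/kg i.p., on a stereotaxic frame. 0.2 µL was injected over 2 min into the S2 cortex, 3.8 mm lateral to bregma and 2.5 mm deep. Injectate: [3H]-drug plus [14C]-carboxyl-inulin, 10 nCi/ml each, in ECF buffer pH 7.4. Needle held 4 min. Ipsilateral cerebrum harvested at 30 min and counted by scintillation. Retention normalized to inulin. n=3-4.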

[14] = Drug uptake in mouse brain ipsilateral cerebrum assessed as radiolabelled compound after 30 mins at 0.1 uM, intracerebral microinjection in presence 100 mM probenecid OAT inhibitor; assay type: ADME, tissue-based; details: in vivo, other, 0.5 h
Summary of the method: as §2

[15] = Drug uptake in mouse brain ipsilateral cerebrum assessed as radiolabelled compound after 30 mins at 0.1 uM, intracerebral microinjection in presence 100 mM benzylpenicillin OAT inhibitor; assay type: ADME, tissue-based; details: in vivo, other, 0.5 h
Summary of the method: as §2

[16] = Elimination half life in mouse brain at 10 nCi/ml, icv; assay type: ADME, organism-based; details: icv or intrathecal, read-out: beta t1/2 (converted)
Summary of the method: (§3)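 Intracerebral microinjection into the S2 cortex of anaesthetized mice, 0.2 µL of [3H]-drug (10 nCi/ml) with [14C]-carboxyl-inulin in ECF buffer. Ipsilateral cerebrum radioactivity was followed over time, up to 60 min for methotrexate. Elimination rate constant keff came from regression of percent remaining versus time, and half-life from keff. n=3-4.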

Mus musculus [17] = assay: Brain efflux index in wild type mouse assessed as transport of compound from ipsilateral cerebrum to the circulating blood across the blood-brain barrier at 10 nCi/ml, intracerebral microinjection after 30 mins in presence 100 mM benzylpenicillin OAT inhibitor relative to wild type; details: other, 0.5 h
[18] = Drug uptake in mouse brain ipsilateral cerebrum assessed as radiolabelled compound after 30 mins at 0.1 uM, intracerebral microinjection in presence of 50 mM unlabelled compound; assay type: ADME, tissue-based; details: in vivo, other, 0.5 h
Summary of the method: as §2

Mus musculus [19] = assay: Brain efflux index in wild-type mouse assessed as transport of compound from ipsilateral cerebrum to the circulating blood across the blood-brain barrier at 10 nCi/ml, intracerebral microinjection after 30 mins in presence of 1 mM unlabelled compound; details: other, 0.5 h
[20] = Drug uptake in mouse brain ipsilateral cerebrum assessed as radiolabelled compound after 30 mins at 0.1 uM, intracerebral microinjection in presence of 1 mM unlabelled compound; assay type: ADME, tissue-based; details: in vivo, other, 0.5 h
Summary of the method: as §2

Mus musculus [21] = assay: Brain efflux index in wild-type mouse assessed as transport of compound from ipsilateral cerebrum to the circulating blood across the blood-brain barrier at 10 nCi/ml, intracerebral microinjection after 30 mins in presence of 50 mM unlabelled compound; details: other, 0.5 h
Mus musculus [22] = assay: Brain efflux index in wild type mouse assessed as transport of compound from ipsilateral cerebrum to the circulating blood across the blood-brain barrier at 10 nCi/ml, intracerebral microinjection after 30 mins in presence of 1 mM unlabelled compound relative to wild type; details: other, 0.5 h
Mus musculus [23] = assay: Brain efflux index in wild type mouse assessed as transport of compound from ipsilateral cerebrum to the circulating blood across the blood-brain barrier at 10 nCi/ml, intracerebral microinjection after 30 mins in presence of 50 mM unlabelled compound relative to wild type; details: other, 0.5 h
Brain [24] = assay: Elimination half life in mouse brain; assay type: ADME, tissue-based; details: in vivo
Summary of the method: as §3

Row | BEI (Mus musculus [2]) | BEI (Mus musculus [3]) | BEI (Mus musculus [5]) | BEI (Mus musculus [6]) | BEI (Mus musculus [8]) | CL (Brain [9]) | k el [10] | BEI (Mus musculus [11]) | BEI (Mus musculus [12]) | Drug uptake [13] | Drug uptake [14] | Drug uptake [15] | half-life [16] | BEI (Mus musculus [17]) | SMILES | further results
1 | 37.9% | 24.2% | 46.4% | 13.7% | 63.8% | 20.23 µL/min/g | 0.000397 s⁻¹ | 72.7% | 57.2% | 36.2% | 75.8% | 90% | 28.8 min | 21.4% | CN(Cc1cnc2nc(N)nc(N)c2n1)c1ccc(C(=O)N[C@@H](CCC(=O)O)C(=O)O)cc1 [METHOTREXATE] | BEI (Mus musculus [1]): 90%; Drug uptake [4]: 3.2%; Ratio (Brain [7]): 0.05
2 | 56.5% | 27.6% | 43.9% | 12.2% | 48.9% | 11.04 µL/min/g | 0.000297 s⁻¹ | 89.7% | 58.3% | 51.1% | 72.4% | 90% | 39 min | 25% | Nc1nc2[nH]cc(CCc3ccc(C(=O)N[C@@H](CCC(=O)O)C(=O)O)cc3)c2c(=O)[nH]1 [PEMETREXED] | Drug uptake [18]: 95.7%; BEI (Mus musculus [19]): 28.3%; Drug uptake [20]: 71.7%; BEI (Mus musculus [21]): 4.3%; BEI (Mus musculus [22]): 57.8%; BEI (Mus musculus [23]): 8.8%
3 |  |  |  |  |  |  |  |  |  |  |  |  |  |  | CCCC(CCC)C(=O)O [VALPROIC ACID] | beta t1/2 (Brain [24]): 2 min
